This is an account of results in PubChem BioAssay.

A number with no mark means an inactive call. Records with an inconclusive call do not appear. The source made the active and inactive calls.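 How the source made its calls, unless noted: active means RAM network inhibition above 8.4% in each of two replicates, 3 SD over the compound average; inconclusive means above 8.4% inhibition in only one replicate; inactive means 8.4% inhibition or less in each replicate.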

Test [1] is described as follows: S. cerevisiae growth inhibition in permissive medium (OD615), pilot counter-assay for S. cerevisiae lifespan shortening project, permissive growth control (AID 705;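 active means growth inhibition above 25% in both replicates, a cutoff set 3 SD above the mean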). The note with it: OD615, 24 h, at 10 µM, hits give high values. Put shortly:
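Material: engineered DeaD yeast; compound dosing: one dose 10 µM, DMSO 0.25% final; measure: yeast growth inhibition indicated by reduced 24 h OD615; detection: OD615 turbidity read; incubation: cells pre-grown 4 h, then 24 h compound exposure, 30 °C humidified; medium: permissive synthetic complete medium with raffinose and galactose carbon sources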

Test [2] is described as follows: S. cerevisiae growth inhibition in restrictive medium, OD615, pilot screen, restrictive growth control, yeast lifespan reduction project (AID 706;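 active means growth inhibition above a set limit, 3 SD over mean compound inhibition, in both replicates, cut at about 43% in these data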;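 further: modified DeaD lifespan yeast strain shifted to restrictive glucose medium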). Particulars: OD615, 48 h, at 10 µM, hits give high values. Put shortly:
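material = engineered S. cerevisiae DeaD strain | medium = glucose-based CSMM-D restrictive medium | times = 4 h pre-incubation, 48 h exposure at 30 °C | technique = OD615 absorbance reading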

A short description of test [3]: doxorubicin toxicity protection in MRP-1 cells – H69AR cells, CellTiter-Glo, duplicate, MRP-1 activator project, pilot screen (AID 807;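 active means viability increase at or above a cutoff of the median across tested compounds plus 3 SD, cut at about 8.5% in these data, passing the limit was not always enough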;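 further: compound pretreatment 18-22 h then 72 h combined with doxorubicin; 0% = doxorubicin alone and 100% = vehicle without doxorubicin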). Particulars: H69AR viability with doxorubicin, CellTiter-Glo luminescence; at 10 µM; hits give high values.
A short description of test [4]: viability of HCT116 without oncogenic beta-catenin – human colon tumor cells, pilot screen (AID 823;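 active means cell viability at or below a set limit in both duplicate runs, the limit being the all-compound median minus 4 SD, cut at about 23% in these data, passing the limit was not always enough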;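 further: 0% = wells killed by 20 µM Hyamine and 100% = untreated DMSO cell wells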). Particulars: HCT116 beta-catenin knockout viability, CellTiter-Glo, 60 h; at 10 µM; hits give low values. A general note: In ATP-based viability assays light output follows the ATP content of the culture.
Test [5] can be described thus: viability of PTEN-null HCT116 cells – cell-based, HCT116 clonal line, CellTiter-Glo, pilot screen (AID 824;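 active means viability at or below 27.92% in each of two runs, the all-compound median minus 4 SD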;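 further: 0% = 20 µM Hyamine control and 100% = vehicle cell control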). The note with it: HCT116 PTEN-deleted viability, 60 h, at 10 µM, hits give low values.
A short description of test [6]: RAM pathway blockade in budding yeast – dse1pr::URA3 reporter, 5-FOA selection, pilot screen (AID 869;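 active means inhibition over a set limit, the all-compound mean plus 3 SD, in both replicate runs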;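 further: 0% = DMSO wells with no growth and 100% = 10 µM 1-NA-PP1 with full growth; RAM network block rescues cells from 5-FOA so hits raise OD615 growth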). The note with it: S. cerevisiae dse1pr::URA3 5-FOA growth, OD615, 2 d; at 10 µM; hits give high values; strain carries analog-sensitive mutant Cbk1 kinase.
The nature of test [7]: RAM signaling pathway blockade in yeast – S. cerevisiae, Pdr1DBD-CYC8 efflux-inhibited sensitized strain, primary screen (AID 1298).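 Further: 0% = DMSO untreated cells without growth and 100% = 10 µM 1-NA-PP1 full growth; higher means more yeast growth rescued from 5-FOA killing.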 Particulars: S. cerevisiae cbk1-as DSE1-URA3 strain, 5-FOA growth OD615, 2 d; at 50 µM; hits give high values.

Take `O=C(OCC(F)(F)C(F)F)c1ccccc1C(=O)Oc1ccc(F)cc1F`: the values for the growth inhibition in test [1] and in test [2] were -2.13% and -13.3%, respectively. Also, in test [3], the viability increase is -3.1%. The viability (commonly a read-out of living cells in per cent, often relative to untreated cells) in test [4] is 99.1%; in test [5], 96.1%. Further, the inhibition – broadly, the relative decrease from the control value, in per cent – in test [6] is 1.86%. Also, the RAM network inhibition in test [7] was 3.89%.
`CC(=O)Nc1c(-c2ccccc2)nc2ncccn12`: the values for the growth inhibition in test [1] and in test [2] were -4.64% and -5.57%, respectively. Besides, the viability increase in test [3] is -0.33%. In addition, the viability is 108% in test [4] and 95.4% in test [5]. Further, the inhibition in test [6] was 2.77%. Also, the RAM network inhibition in test [7] is 0.97%.
Take `O=C(c1cccc2c1-c1ccccc1/C2=N/O)N1CCCCC1`: the growth inhibition is 6.27% in test [1] and -0.58% in test [2]. In addition, in test [3], the viability increase was -3.72%. Further, the figures for the viability in test [4] and in test [5] were 88.5% and 92.3%, respectively. Further, the inhibition in test [6] is 0.91%. For the same molecule, the RAM network inhibition in test [7] is 4.23%.
In the case of `CCCNC(=O)Nc1cc(OCC)c(N2CCOCC2)cc1OCC`, the growth inhibition was -0.41% in test [1] and 6.55% in test [2]. Further, in test [3], the viability increase is -1.37%. Besides, the viability in test [4] was 99.6%; in test [5], 105%. Further, the inhibition in test [6] is 1.57%. Further, the RAM network inhibition in test [7] was 0.87%.
On to `Cc1cc(NC(=O)CSc2c(C)[nH]c3ccccc23)no1`, for which the growth inhibition in test [1] was -11.4%; in test [2], -4.25%. Moreover, the viability increase in test [3] is -1.25%. The viability in test [4] is 104%; in test [5], 89.4%. Besides, in test [6], the inhibition is 0.94%. The RAM network inhibition in test [7] is 4.64%.
On to `COC(=O)c1cn(C(C)C(=O)NCc2ccco2)c2ccccc12` (stereo unspecified), for which the growth inhibition is -16.9% in test [1] and -23.6% in test [2]. Also, the viability increase in test [3] was -0.53%. Moreover, the viability in test [4] and in test [5] was 102% throughout. The inhibition in test [6] is 1.68%. Also, the RAM network inhibition in test [7] was 2.95%.
Consider `CCOC(=O)C1C(c2cccc(Cl)c2Cl)NC(=O)NC1(O)C(F)(F)F` (stereo unspecified), for which the growth inhibition is -5.62% in test [1] and -7.31% in test [2]. Also, the viability increase in test [3] is -2.19%. Further, the figures for the viability in test [4] and in test [5] were 94.8% and 96.9%, respectively. The inhibition in test [6] was 1.15%. In addition, the RAM network inhibition in test [7] was 7.71%.
On to `COc1ccc(OCCSc2nnc(-c3ccccc3)n2N)cc1`, for which the growth inhibition in test [1] was -2.49%; in test [2] it was -12.7%. In addition, in test [3], the viability increase is 0.25%. Moreover, the values for the viability in test [4] and in test [5] were 89.8% and 92.5%, respectively. Further, in test [6], the inhibition was 1.27%. The RAM network inhibition in test [7] is 5.07%.
For the molecule `Cc1cccc(NC(=O)c2ccc(S(=O)(=O)N3CCCCC3)cc2)n1`, the growth inhibition was -8.26% in test [1] and -4% in test [2]. Besides, the viability increase in test [3] was 1.43%. The viability in test [4] was 94.5%; in test [5], 87%. Moreover, in test [6], the inhibition was -0.09%. Moreover, the RAM network inhibition in test [7] was 0.16%.
Consider `COc1ccc(C)cc1NC(=O)CN1C(=O)c2ccccc2S1(=O)=O`, for which the growth inhibition in test [1] was 6.31%; in test [2], 10.8%. Besides, in test [3], the viability increase was -2.12%. In addition, the viability was 102% in test [4] and 94.4% in test [5]. For the same molecule, the inhibition in test [6] is 3.04%. In addition, in test [7], the RAM network inhibition was 4.58%.
For the molecule `Cc1c(C(=O)NCc2ccc3c(c2)OCO3)oc2ccccc12`, the growth inhibition in test [1] is 1.35%; in test [2] it was 16%. Besides, in test [3], the viability increase is -0.04%. Moreover, the viability in test [4] is 108%; in test [5] it was 98.9%. In addition, the inhibition in test [6] is -0.54%. Further, the RAM network inhibition in test [7] is 5.64%.
Take `Cc1ccc(-c2nn3c(C)nnc3s2)cc1NC(=O)c1ccc(OC(C)C)cc1`: the growth inhibition is 12.3% in test [1] and 56% (active) in test [2]. The viability increase in test [3] was -4.84%. Also, the viability was 79.4% in test [4] and 68.4% in test [5]. Moreover, the inhibition in test [6] is 0.855%. Moreover, the RAM network inhibition in test [7] was 7.25%.
As to `O=C(c1cccc(C(=O)N2CCc3ccccc32)n1)N1CCc2ccccc21`, the growth inhibition in test [1] was -9.26%; in test [2] it was -3.99%. For the same molecule, in test [3], the viability increase was -5.2%. Moreover, the viability in test [4] is 83.3%; in test [5], 84.4%. In test [6], the inhibition is 0.515%. Further, the RAM network inhibition in test [7] was 6.13%.
`CCOc1ccc(N2C(=O)CC(Sc3nc(C)cc(C)n3)C2=O)cc1` (stereo unspecified): the growth inhibition is -3.95% in test [1] and 1.55% in test [2]. In test [3], the viability increase was -1.4%. Besides, the viability in test [4] is 108%; in test [5], 98.9%. In test [6], the inhibition was 0.24%. In addition, the RAM network inhibition in test [7] is 3.27%.
For the molecule `O=C1C2C3C=CC(CO)(O3)C2C(=O)N1c1ccccc1-c1ccccc1` (stereo unspecified), the results for the growth inhibition in test [1] and in test [2] were 97.3% (active) and 100% (active), respectively. Moreover, in test [3], the viability increase was -4.39%. The viability was 93.7% in test [4] and 92% in test [5]. The inhibition in test [6] is 0.13%. For the same molecule, the RAM network inhibition in test [7] is -1.89%.
`Cc1nc2sc(C(c3cccs3)N3CCN(C(=O)c4ccco4)CC3)c(O)n2n1` (stereo unspecified): the growth inhibition in test [1] is -1.15%; in test [2] it was -6.47%. In test [3], the viability increase is -3.62%. Also, the viability in test [4] is 102%; in test [5], 100%. Moreover, the inhibition in test [6] was 0.74%. Besides, the RAM network inhibition in test [7] is -1.05%.
Consider `CCOC(=O)C1CCN(C(=O)CS(=O)Cc2nc(-c3ccc(C)cc3)oc2C)CC1` (stereo unspecified), for which the growth inhibition was 1.66% in test [1] and 22.5% in test [2]. Moreover, in test [3], the viability increase was -3.68%. Moreover, the viability in test [4] was 86.3%; in test [5], 84.6%. Also, the inhibition in test [6] is 0.32%. In addition, the RAM network inhibition in test [7] was 7.5%.
Consider `O=S(=O)(Cc1ccccc1)N1CCn2c(nc3ccccc32)C1`, for which the growth inhibition in test [1] was -14.1%; in test [2] it was -0.745%. In addition, the viability increase in test [3] was -0.75%. Also, the values for the viability in test [4] and in test [5] were 103% and 97.5%, respectively. In test [6], the inhibition was 1.5%. The RAM network inhibition in test [7] is 4.75%.
